Experiment [1] has as its system ERK substrates (p90RSK and ELK) phosphorylation in A375 cells. Put plainly: western blotting of MAPK pathway phosphorylation in A375 cells after EGF. Format: cell-based, human. The following applies: for phosphorylation of ERK substrates (p90RSK and ELK), in words: A375, 0.5–25 μM, EGF stimulation; for concentration enough to inhibit ELK phosphorylation / concentration enough to inhibit p-90RSK phosphorylation: A375, 12 h, then EGF 100 nM; for effect on ERK or MKK½ phosphorylation or the JNK pathway: A375, EGF stimulation. Put shortly:
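A375 cells (1,000,000 per well) were seeded 24 h, then treated with DMSO or test compound (0.5–25 μM) in serum-free medium for 4 or 12 h. Cells were stimulated with 100 nM EGF for 10–15 min, lysed, and 60 μg lysate was blotted. Probes: phospho-p90RSK (Thr573), RSK, phospho-Elk-1 (Ser383), phospho- and total ERK1/2, phospho-JNK (Thr183/Tyr185). Done twice.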
(In general: A western blot detects proteins with antibodies after separation by electrophoresis.)

In experiment [2] the target is ERK2 (Rattus norvegicus, UniProt P63086). Put plainly: steady-state kinetic experiments, ERK2 with varied Mg-ATP. The experiment is classed as biochemical. The following applies: versus ATP, double reciprocal plot. A digest of the protocol: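 Activated rat ERK2 was run in the radiometric kinase buffer with 50 μM His-Ets-1. Mg-ATP was varied (10–2000 μM) at several fixed test compound concentrations (0–54 μM). Initial rates were taken from product-versus-time plots. Mechanism was assessed from a double-reciprocal plot of 1/V0 versus 1/[Mg-ATP].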

The subject of experiment [3] is NCI-60 panel of tumor cell lines. The experiment in a line: cells. The following applies: Homo sapiens.
Experiment [4] deals with TK-10. The experiment in a line: NCI-60 SRB screen, Renal cancer. Format: cell-based. Put shortly:
(§1)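 Five-dose NCI-60 protocol (DTP, NCI). Absorbance was read at time zero (Tz), for untreated control (C) and at five compound levels (Ti), with SRB protein-stain end point read spectrophotometrically. GI50 from [(Ti−Tz)/(C−Tz)]×100 = 50; TGI from Ti = Tz; LC50 from [(Ti−Tz)/Tz]×100 = −50. A parameter not reached is given as greater than the highest concentration tested.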

In experiment [5] the test system is MDA-MB-231/ATCC. The experiment in a line: NCI-60 SRB screen, Breast cancer. The experiment is classed as cell-based. Put shortly:
as §1

In experiment [6] the test system is UACC-257. Put plainly: NCI-60 SRB screen, Melanoma. Format: cell-based. Put shortly: as §1
In experiment [7] the test system is 786–0. The experiment in a line: NCI-60 SRB screen, Renal cancer. Format: cell-based. Put shortly:
as §1

Experiment [8] concerns HS 578 T. Put plainly: NCI-60 SRB screen, Breast cancer. Format: cell-based. Put shortly:
as §1

The test system of experiment [9] is COLO 205. Put plainly: NCI-60 SRB screen, Colon cancer. Format: cell-based. Put shortly:
as §1

In experiment [10] the test system is EKVX. Put plainly: NCI-60 SRB screen, Non-small cell lung cancer. The experiment is classed as cell-based, human. The following applies: for Growth percent (G%): 10^−5 M, 48 h.
Experiment [11] concerns NCI/ADR-RES. The experiment in a line: NCI-60 SRB screen, Ovarian cancer. The experiment is classed as cell-based. Put shortly: as §1

Results on three molecules are retold here after article PMC6543826 (Bioorganic chemistry, 2018).

Structures are written as SMILES. Like-named read-outs stand apart in the source and are kept apart here.

What is called GI50 is the concentration at which growth is held to half of that of the control. In general, TGI refers to the concentration giving total growth inhibition. A higher TGI goes with less potent growth arrest.

Sequence of ERK2 (P63086 whole entry): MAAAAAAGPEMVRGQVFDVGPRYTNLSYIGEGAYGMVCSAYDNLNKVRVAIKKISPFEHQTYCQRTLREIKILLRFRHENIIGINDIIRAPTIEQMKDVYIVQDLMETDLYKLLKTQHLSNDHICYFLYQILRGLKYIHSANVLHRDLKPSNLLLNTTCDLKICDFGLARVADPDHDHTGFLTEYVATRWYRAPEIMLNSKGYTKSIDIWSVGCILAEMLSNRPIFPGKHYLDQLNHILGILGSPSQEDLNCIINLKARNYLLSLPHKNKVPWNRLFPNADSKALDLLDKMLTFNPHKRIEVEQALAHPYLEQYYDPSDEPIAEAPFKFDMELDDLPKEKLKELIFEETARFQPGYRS

Turning to `O=C1C(Cl)=C(c2c(O)c3c(=O)n(-c4ccccc4)c4ccccc4c3oc2=O)C(=O)c2ccccc21` [compound 6, 3-(3-Chloro-1,4-dioxo-1,4-dihydronaphthalen-2-yl)-4-hydroxy-6-phenyl-2H-pyrano[3,2-c]quinoline-2,5(6H)-dione], in [1], the “phosphorylation of ERK substrates (p90RSK and ELK), in words” value is reported as “dose-dependent inhibition”; the “concentration enough to inhibit ELK phosphorylation” value was 2.5 µM; the “concentration enough to inhibit p-90RSK phosphorylation” value stood at 10 µM; the “effect on ERK or MKK½ phosphorylation or the JNK pathway” value is on record as “no effect”. Also, the “mechanism of ERK2 inhibition” value in experiment [2] is on record as “competitive inhibition”.
On to `O=C1c2ccccc2C(=O)c2c1oc1c2c(=O)[nH]c2ccc(Cl)cc21` [3b, 2-Chloronaphtho[2′,3′:4,5]furo[3,2-c]quinoline-6,7,12(5H)-trione], for which the concentration for 50% growth inhibition (GI50) in experiment [3] (read-out: GI50, average across all cell lines tested) was 0.24 µM; in experiment [3] (read-out: GI50 values, range over all cell lines), 0.14 to 10.5 µM; in [4] (Homo sapiens, TK-10) it was 0.38 µM; in [5] (Homo sapiens, MDA-MB-231), 0.17 µM; in experiment [6] (Homo sapiens, UACC-257) it was 1.32 µM; in [7] (Homo sapiens, 786-0), 0.22 µM. The GI50 in experiment [8] (Homo sapiens, Hs-578T) was 0.26 µM; in experiment [9] (Homo sapiens, COLO 205), 10.5 µM; in [10] (Homo sapiens), 0.25 µM; in [11] (Homo sapiens) it was 0.35 µM. Moreover, the CC50 in [3] (read-out: LC50, average) was 7.58 µM; in [4] (Homo sapiens, TK-10, read-out: LC50), 6.03 µM; in experiment [5] (Homo sapiens, MDA-MB-231, read-out: LC50), 2.82 µM; in experiment [6] (Homo sapiens, UACC-257, read-out: LC50), 8.51 µM; in experiment [7] (Homo sapiens, 786-0, read-out: LC50) it was 2.45 µM; in experiment [8] (Homo sapiens, Hs-578T, read-out: LC50), over 100 µM. Moreover, the CC50 in experiment [9] (Homo sapiens, COLO 205, read-out: LC50) worked out at 72.4 µM; in [10] (Homo sapiens, read-out: LC50) it was 26.3 µM; in [11] (Homo sapiens, read-out: LC50), 34.7 µM. Also, the TGI in [4] (TK-10, five-dose) stood at 1.10 µM; in [5] (MDA-MB-231/ATCC, five-dose) it was 0.51 µM; in [6] (UACC-257, five-dose), 3.39 µM; in experiment [7] (786–0, five-dose), 0.54 µM; in experiment [8] (HS 578 T, five-dose) it was 1.38 µM; in experiment [9] (COLO 205, five-dose) it was 27.54 µM. For the same molecule, the TGI amounted to 2.45 µM in experiment [10] (five-dose) and 1.78 µM in [11] (five-dose). Also, in [1], the “phosphorylation of ERK substrates (p90RSK and ELK), in words” value is reported as “dose-dependent inhibition”. Further, the “concentration enough to inhibit ELK phosphorylation” value in experiment [1] turned out to be 10 µM. Further, the “concentration enough to inhibit p-90RSK phosphorylation” value in experiment [1] turned out to be 25 µM. In addition, in experiment [1], the “effect on ERK or MKK½ phosphorylation or the JNK pathway” value is “no effect”. Further, in [10], the “Growth percent (G%)” value was found to be 15.17%.
Regarding `O=C1c2ccccc2C(=O)c2c1oc1c2c(=O)[nH]c2ccccc21` [3a, Naphtho[2′,3′:4,5]furo[3,2-c]quinoline-6,7,12(5H)-trione], the “Growth percent (G%)” value in experiment [10] was determined as 27.35%.
